Assay [1] can be described thus: Inhibition of p38 assessed as rate of ATF-2 phosphorylation by immunosorbent non-radioactive enzyme assay. In a few lines:
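p38α MAP kinase ELISA-type (immunosorbent, non-radioactive) assay. Enzyme was incubated with ATP at 100 µM, ATF-2 as substrate, and test compound at 10^-5 to 10^-8 M. Activity was read as the rate of ATF-2 phosphorylation. SB203580 served as the reference inhibitor.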

The target in assay [2] is RAC-alpha serine/threonine-protein kinase (Homo sapiens) (UniProt P31749). As to the kind of experiment: Inhibition of AKT1 at 10 uM.
Sequence of RAC-alpha serine/threonine-protein kinase (Homo sapiens) (P31749 whole entry): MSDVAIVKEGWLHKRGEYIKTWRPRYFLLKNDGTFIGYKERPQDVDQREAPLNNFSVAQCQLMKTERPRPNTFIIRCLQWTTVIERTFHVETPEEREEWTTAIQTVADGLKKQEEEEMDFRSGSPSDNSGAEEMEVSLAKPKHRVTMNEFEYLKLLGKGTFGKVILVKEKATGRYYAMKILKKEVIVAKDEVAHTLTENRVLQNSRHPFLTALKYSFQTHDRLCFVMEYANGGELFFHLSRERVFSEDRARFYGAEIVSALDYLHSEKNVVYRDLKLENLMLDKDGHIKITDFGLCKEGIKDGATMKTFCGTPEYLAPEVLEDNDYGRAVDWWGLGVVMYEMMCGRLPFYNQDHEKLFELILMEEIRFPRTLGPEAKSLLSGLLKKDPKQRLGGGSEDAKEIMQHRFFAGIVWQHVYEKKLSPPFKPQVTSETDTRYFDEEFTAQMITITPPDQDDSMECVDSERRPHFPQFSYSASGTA
Assay [3] concerns the target T1, NUAK family SNF1-like kinase 1 (Homo sapiens) (UniProt O60285).
T1 sequence (whole entry): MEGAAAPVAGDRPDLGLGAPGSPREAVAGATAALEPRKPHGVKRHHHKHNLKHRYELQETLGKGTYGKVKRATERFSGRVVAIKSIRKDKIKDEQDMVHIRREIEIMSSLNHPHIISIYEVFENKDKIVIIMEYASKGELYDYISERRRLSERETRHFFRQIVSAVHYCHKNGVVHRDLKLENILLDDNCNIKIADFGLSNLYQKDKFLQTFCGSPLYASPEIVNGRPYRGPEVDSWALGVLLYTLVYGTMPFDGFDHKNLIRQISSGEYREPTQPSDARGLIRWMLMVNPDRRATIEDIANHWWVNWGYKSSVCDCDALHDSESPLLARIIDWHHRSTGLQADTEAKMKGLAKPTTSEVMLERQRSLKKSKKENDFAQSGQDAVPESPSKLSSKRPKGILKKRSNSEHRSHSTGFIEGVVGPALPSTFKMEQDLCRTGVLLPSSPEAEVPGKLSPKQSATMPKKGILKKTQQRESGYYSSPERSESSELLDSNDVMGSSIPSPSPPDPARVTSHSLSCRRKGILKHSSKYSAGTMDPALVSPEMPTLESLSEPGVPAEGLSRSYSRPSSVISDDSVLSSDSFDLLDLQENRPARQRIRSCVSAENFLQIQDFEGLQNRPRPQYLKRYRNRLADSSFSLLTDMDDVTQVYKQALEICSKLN
Description: Inhibition of ARK5 at 10 uM.

Assay [4] deals with Aurora kinase B (Homo sapiens) (UniProt Q96GD4). As to the kind of experiment: Inhibition of Aurora B at 10 uM.
Assay [5] concerns the target Tyrosine-protein kinase receptor UFO (Homo sapiens) (UniProt P30530). Description: Inhibition of AXL at 10 uM.
In assay [6] the test system is Serine/threonine-protein kinase B-raf (Homo sapiens), P15056 [V600E]. Description: Inhibition of B-Raf V600E mutant at 10 uM.
Assay [7] has as its target Casein kinase II subunit alpha (Homo sapiens) (UniProt P68400). Description: Inhibition of CK2alpha1 at 10 uM.
Assay [8] has as its target Focal adhesion kinase 1 (Homo sapiens) (UniProt Q05397). As to the kind of experiment: Inhibition of FAK at 10 uM.
Assay [9] has as its target Insulin-like growth factor 1 receptor (Homo sapiens) (UniProt P08069). As to the kind of experiment: Inhibition of IGF1R at 10 uM.
Assay [10] addresses Insulin receptor (Homo sapiens) (UniProt P06213). As to the kind of experiment: Inhibition of INSR at 10 uM.
For assay [11], the target named is Hepatocyte growth factor receptor (Homo sapiens) (UniProt P08581). Description: Inhibition of MET at 10 uM.
Sequence of Hepatocyte growth factor receptor (Homo sapiens) (P08581 whole entry): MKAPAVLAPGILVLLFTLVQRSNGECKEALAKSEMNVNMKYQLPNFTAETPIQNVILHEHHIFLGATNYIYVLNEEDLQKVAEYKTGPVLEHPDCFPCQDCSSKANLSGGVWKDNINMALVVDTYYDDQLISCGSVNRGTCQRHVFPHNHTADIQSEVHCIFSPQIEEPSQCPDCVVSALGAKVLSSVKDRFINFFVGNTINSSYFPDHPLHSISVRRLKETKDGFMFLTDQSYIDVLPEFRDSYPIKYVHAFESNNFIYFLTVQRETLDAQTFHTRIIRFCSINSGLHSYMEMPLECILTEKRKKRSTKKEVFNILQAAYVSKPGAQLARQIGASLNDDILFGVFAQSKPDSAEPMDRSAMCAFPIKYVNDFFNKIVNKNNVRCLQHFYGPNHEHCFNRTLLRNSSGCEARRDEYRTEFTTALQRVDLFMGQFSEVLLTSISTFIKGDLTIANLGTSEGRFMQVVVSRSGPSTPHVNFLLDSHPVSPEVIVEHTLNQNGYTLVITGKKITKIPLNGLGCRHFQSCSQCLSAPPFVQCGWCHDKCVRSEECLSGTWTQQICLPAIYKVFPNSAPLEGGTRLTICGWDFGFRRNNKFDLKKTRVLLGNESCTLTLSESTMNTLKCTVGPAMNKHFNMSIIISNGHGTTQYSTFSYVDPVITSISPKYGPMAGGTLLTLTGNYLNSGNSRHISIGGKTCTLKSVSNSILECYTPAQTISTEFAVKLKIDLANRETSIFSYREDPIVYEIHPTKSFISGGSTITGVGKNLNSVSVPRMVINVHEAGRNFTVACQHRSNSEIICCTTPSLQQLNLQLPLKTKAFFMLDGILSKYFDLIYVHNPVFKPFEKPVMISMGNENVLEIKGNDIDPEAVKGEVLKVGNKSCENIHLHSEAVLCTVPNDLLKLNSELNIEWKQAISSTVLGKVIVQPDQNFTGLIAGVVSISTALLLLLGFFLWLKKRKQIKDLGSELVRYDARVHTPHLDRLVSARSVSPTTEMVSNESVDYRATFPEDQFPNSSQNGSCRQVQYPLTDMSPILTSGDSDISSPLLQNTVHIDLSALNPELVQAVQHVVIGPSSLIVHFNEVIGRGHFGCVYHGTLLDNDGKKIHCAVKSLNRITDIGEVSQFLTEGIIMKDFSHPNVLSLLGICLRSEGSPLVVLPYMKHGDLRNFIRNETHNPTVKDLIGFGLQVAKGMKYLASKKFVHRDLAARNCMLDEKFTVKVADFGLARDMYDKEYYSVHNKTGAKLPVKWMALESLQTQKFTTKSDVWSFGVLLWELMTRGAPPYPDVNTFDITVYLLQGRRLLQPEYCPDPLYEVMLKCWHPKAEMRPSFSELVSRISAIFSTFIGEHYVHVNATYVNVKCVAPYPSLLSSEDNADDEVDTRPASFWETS
Assay [12] addresses Serine/threonine-protein kinase PLK1 (Homo sapiens) (UniProt P53350). As to the kind of experiment: Inhibition of PLK1 at 10 uM.
Assay [13] concerns the target Serine/threonine-protein kinase N1 (Homo sapiens) (UniProt Q16512). Description: Inhibition of PRK1 at 10 uM.
Assay [14] concerns the target T2, Serine/threonine-protein kinase PLK4 (Homo sapiens) (UniProt O00444).
T2 sequence (whole entry): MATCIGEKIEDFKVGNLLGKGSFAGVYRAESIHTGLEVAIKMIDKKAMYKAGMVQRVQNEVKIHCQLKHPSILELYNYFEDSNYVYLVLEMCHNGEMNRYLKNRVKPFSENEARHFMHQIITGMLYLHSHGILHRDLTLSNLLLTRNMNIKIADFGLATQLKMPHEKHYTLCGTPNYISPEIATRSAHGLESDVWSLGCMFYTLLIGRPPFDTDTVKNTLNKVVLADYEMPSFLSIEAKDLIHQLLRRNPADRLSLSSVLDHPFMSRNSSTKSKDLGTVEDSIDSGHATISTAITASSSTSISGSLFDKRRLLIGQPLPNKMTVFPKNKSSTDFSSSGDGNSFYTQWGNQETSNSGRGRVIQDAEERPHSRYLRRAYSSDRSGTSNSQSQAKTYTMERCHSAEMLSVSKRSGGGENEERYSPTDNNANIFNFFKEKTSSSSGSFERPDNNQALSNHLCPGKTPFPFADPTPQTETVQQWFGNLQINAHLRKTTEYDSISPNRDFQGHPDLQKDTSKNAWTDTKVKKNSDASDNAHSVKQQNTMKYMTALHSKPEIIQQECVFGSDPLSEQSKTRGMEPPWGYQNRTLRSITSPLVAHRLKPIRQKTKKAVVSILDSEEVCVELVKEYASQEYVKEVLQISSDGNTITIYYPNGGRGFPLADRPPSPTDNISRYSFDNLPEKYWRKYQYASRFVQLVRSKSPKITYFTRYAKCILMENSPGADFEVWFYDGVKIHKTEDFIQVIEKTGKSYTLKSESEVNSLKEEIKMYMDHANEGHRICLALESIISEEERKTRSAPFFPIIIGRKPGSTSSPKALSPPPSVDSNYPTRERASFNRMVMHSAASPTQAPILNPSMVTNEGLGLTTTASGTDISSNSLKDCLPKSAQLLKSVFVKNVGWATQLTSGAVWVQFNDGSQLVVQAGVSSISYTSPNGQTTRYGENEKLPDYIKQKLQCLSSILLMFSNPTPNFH
Description: Inhibition of SAK at 10 uM.

Assay [15] has as its target Proto-oncogene tyrosine-protein kinase Src (Homo sapiens) (UniProt P12931). Description: Inhibition of SRC at 10 uM.
The target of assay [16] is BDNF/NT-3 growth factors receptor (Homo sapiens) (UniProt Q16620). As to the kind of experiment: Inhibition of TRKB at 10 uM.
Sequence of BDNF/NT-3 growth factors receptor (Homo sapiens) (Q16620 32-822 limits assumed): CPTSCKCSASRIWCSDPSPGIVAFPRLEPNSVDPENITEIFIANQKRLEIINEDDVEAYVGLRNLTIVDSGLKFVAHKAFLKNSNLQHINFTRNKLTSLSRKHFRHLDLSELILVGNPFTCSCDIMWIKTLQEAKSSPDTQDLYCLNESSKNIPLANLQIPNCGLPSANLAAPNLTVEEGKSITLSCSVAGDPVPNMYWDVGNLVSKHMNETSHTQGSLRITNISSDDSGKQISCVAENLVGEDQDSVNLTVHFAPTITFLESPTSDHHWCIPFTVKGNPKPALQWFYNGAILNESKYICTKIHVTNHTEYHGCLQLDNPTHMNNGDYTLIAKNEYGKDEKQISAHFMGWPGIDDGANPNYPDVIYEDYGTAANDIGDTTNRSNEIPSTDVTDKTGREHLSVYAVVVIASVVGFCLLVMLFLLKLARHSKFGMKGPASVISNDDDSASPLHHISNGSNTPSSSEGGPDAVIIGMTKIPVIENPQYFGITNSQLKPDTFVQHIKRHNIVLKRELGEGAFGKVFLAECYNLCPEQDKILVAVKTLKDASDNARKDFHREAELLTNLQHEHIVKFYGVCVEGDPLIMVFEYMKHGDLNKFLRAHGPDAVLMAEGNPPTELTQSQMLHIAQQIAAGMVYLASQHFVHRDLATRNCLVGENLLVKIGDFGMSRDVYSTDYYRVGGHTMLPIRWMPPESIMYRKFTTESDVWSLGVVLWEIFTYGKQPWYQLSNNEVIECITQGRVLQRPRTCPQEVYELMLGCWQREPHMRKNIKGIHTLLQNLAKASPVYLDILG
Assay [17] concerns the target Vascular endothelial growth factor receptor 2 (Homo sapiens) (UniProt P35968). Description: Inhibition of VGFR2 at 10 uM.

Active and inactive are the calls of the source. The calls are words filed in the database; no cut-off is given here.

Sequence of Focal adhesion kinase 1 (Homo sapiens) (Q05397 2-1052 limits assumed): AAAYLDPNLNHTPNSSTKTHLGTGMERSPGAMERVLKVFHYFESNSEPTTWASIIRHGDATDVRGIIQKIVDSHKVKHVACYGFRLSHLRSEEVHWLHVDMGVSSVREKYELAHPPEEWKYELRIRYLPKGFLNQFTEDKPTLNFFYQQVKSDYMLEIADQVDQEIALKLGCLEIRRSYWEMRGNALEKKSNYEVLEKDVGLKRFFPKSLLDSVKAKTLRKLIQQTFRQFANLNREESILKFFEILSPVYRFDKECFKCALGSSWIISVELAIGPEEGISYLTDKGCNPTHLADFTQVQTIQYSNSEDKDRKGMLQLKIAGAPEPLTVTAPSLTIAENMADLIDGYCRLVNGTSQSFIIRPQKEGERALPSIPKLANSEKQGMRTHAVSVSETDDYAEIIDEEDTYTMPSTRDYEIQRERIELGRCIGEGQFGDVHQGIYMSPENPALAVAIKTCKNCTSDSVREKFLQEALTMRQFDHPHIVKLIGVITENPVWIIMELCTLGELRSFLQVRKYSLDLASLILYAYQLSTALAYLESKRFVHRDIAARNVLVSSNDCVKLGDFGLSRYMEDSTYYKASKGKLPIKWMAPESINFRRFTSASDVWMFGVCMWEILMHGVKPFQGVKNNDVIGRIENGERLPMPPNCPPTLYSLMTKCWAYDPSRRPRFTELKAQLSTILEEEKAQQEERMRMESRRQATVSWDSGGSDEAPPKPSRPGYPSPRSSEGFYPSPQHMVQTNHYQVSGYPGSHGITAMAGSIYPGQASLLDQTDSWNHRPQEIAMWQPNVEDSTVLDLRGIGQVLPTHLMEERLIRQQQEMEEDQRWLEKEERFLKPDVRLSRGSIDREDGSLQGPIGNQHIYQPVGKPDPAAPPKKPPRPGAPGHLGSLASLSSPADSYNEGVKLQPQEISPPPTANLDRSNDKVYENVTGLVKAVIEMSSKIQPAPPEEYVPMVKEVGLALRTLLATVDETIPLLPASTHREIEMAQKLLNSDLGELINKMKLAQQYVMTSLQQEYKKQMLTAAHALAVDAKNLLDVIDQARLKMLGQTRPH
Sequence of Insulin-like growth factor 1 receptor (Homo sapiens) (P08069 31-736 limits assumed): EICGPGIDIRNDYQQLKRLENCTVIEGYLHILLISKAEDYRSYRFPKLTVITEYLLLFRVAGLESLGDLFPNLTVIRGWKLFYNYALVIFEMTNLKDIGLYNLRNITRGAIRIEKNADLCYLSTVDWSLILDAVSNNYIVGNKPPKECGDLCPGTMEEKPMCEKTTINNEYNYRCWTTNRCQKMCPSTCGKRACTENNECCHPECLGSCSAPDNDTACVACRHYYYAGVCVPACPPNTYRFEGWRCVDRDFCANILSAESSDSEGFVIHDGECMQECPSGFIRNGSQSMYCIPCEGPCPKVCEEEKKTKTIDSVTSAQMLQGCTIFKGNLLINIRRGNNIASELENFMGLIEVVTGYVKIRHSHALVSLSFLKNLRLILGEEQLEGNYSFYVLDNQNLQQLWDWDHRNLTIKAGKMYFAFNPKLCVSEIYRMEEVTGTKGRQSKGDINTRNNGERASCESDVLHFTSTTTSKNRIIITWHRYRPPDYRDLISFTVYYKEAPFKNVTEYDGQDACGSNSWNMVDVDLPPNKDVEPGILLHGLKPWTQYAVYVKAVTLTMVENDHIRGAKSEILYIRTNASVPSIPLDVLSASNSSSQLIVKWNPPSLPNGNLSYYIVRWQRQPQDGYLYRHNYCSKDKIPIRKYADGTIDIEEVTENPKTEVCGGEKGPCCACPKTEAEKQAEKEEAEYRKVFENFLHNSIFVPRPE
Sequence of Insulin-like growth factor 1 receptor (Homo sapiens) (P08069 741-1367 limits assumed): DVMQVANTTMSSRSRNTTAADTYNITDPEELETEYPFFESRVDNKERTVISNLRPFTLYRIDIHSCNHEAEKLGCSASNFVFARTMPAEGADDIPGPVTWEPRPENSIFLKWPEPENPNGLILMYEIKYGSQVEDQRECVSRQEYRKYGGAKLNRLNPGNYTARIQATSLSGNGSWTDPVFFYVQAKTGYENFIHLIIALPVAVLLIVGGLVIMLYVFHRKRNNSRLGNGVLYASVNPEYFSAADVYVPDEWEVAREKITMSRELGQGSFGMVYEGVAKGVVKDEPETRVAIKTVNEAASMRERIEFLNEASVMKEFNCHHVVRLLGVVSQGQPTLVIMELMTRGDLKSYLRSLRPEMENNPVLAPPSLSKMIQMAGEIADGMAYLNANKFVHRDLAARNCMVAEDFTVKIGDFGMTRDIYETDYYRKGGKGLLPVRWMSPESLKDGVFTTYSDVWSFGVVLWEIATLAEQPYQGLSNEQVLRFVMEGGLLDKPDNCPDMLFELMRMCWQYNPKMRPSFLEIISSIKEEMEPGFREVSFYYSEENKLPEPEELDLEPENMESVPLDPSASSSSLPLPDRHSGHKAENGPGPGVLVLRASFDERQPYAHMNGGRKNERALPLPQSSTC

Take `Nc1cc(F)ccc1Nc1ccc2c(c1)CC(=O)c1ccccc1C2`: the IC50 in [1] was 0.98 µM. In addition, the inhibition entry in [2], in [3], in assay [4], in assay [5], in [6] and in [7] was “inactive” each time. In addition, the inhibition entry in assay [8], in assay [9], in assay [10], in [11], in assay [12] and in assay [13] was “inactive” each time. The inhibition result in assay [14], in assay [15], in [16] and in assay [17] was “inactive” in each case.

As for `Nc1ccccc1Nc1ccc2c(c1)Oc1ccccc1CC2=O`, in assay [1], the IC50 was determined as 1.2 µM.

For `Nc1cc(F)ccc1Nc1ccc2c(c1)Oc1ccccc1CC2=O`, the IC50 in assay [1] was 1.63 µM.

Regarding `Nc1cc(F)ccc1Nc1ccc2c(c1)Oc1ccccc1NC2=O`, in [1], the IC50 came to 2.92 µM. Besides, the inhibition result in assay [2], in assay [3], in assay [4], in [5], in assay [6] and in assay [7] was “inactive” each time. Moreover, the inhibition result in assay [8], in assay [9], in assay [10], in assay [11], in assay [12] and in [13] was “inactive” in each case. Further, the inhibition result in assay [14], in assay [15], in assay [16] and in [17] was “inactive” each time.

For the compound `Nc1cc(F)ccc1Nc1ccc2c(c1)Cc1ccccc1C(=O)C2`, the IC50 in [1] came to 3.82 µM. Further, the inhibition result in assay [2], in assay [3], in assay [4], in assay [5], in assay [6] and in [7] was “inactive” each time. Also, the inhibition result in assay [8], in assay [9], in [10], in assay [11], in assay [12] and in [13] was “inactive” in each case. Moreover, the inhibition result in [14], in [15], in assay [16] and in assay [17] was “inactive” throughout.

In the case of `O=C1Cc2ccc(Nc3ccccc3)cc2Cc2ccccc21`, the IC50 in assay [1] worked out at 3.21 µM. Besides, the inhibition result in assay [2], in [3], in [4], in [5], in assay [6] and in assay [7] was “inactive” in each case. Further, the inhibition entry in assay [8], in [9], in assay [10], in [11], in assay [12] and in [13] was “inactive” each time. Moreover, the inhibition result in assay [14], in [15], in [16] and in [17] was “inactive” in each case.

On to `O=C1Cc2ccccc2Cc2cc(Nc3ccc(F)cc3F)ccc21`, for which the IC50 in assay [1] came out at 1.51 µM. Moreover, the inhibition result in [2], in assay [3], in [4], in assay [5], in assay [6] and in [7] was “inactive” each time. Moreover, the inhibition result in [8], in [9], in assay [10], in assay [11], in assay [12] and in assay [13] was “inactive” throughout. In addition, the inhibition result in assay [14], in assay [15], in assay [16] and in assay [17] was “inactive” each time.

Consider `Nc1ccccc1Nc1ccc2c(c1)Oc1ccccc1NC2=O`, for which the IC50 in assay [1] came to 2.7 µM. Further, the inhibition entry in assay [2], in assay [3], in assay [4], in [5], in assay [6] and in assay [7] was “inactive” throughout. Also, the inhibition entry in assay [8], in assay [9], in assay [10], in assay [11], in assay [12] and in assay [13] was “inactive” in each case. Further, the inhibition result in assay [14], in assay [15], in assay [16] and in assay [17] was “inactive” each time.

In the case of `Nc1cc(F)ccc1Nc1ccc2c(c1)Cc1ccccc1CC2=O`, the IC50 in [1] is 1.72 µM. The inhibition entry in assay [2], in assay [3], in assay [4], in assay [5], in [6] and in [7] was “inactive” each time. Also, the inhibition result in assay [8], in [9], in [10], in assay [11], in [12] and in assay [13] was “inactive” in each case. In addition, the inhibition result in assay [14], in assay [15], in [16] and in [17] was “inactive” throughout.

`O=C1Cc2ccccc2Oc2cc(Nc3ccccc3)ccc21`: the IC50 in assay [1] stood at 2.92 µM.

As to `Nc1ccccc1Nc1ccc2c(c1)CCc1ccccc1C2=O`, the IC50 in assay [1] was found to be 0.05 µM.

Broadly, the IC50 is the concentration needed to halve the response being measured.
